Assay results: ChEMBL document CHEMBL1125755, “Synthesis and structure-activity relationships of benzo[b]thienylallylamine antimycotics” (1991)
In brackets after ≈: the same amount, converted by molar mass.

What was measured:
[1] = system: Sporothrix schenckii; assay: Evaluated in vitro for the minimum inhibitory concentration against Sporothrix schenckii.
[2] = system: Trichophyton benhamiae; assay: Evaluated in vitro for the minimum inhibitory concentration against Trichophyton mentagrophytes; type: functional, Arthroderma benhamiae
Summary of the method: (§1)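 Dermatophytes were tested in glass tubes of Sabouraud's dextrose broth (pH 6.5) against DMSO-dissolved compounds serially diluted in the medium. Inoculum was taken by spatula from 21-day Kimming agar cultures grown at 30 °C. Incubation was 7 days at 30 °C. MIC was the lowest concentration showing no macroscopic fungal growth.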

[3] = system: Candida parapsilosis; assay: Evaluated in vitro for the minimum inhibitory concentration against Candida parapsilosis 39.; type: functional; conditions: Lodderomyces parapsilosis
Summary of the method: (§2)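 Yeast tube dilution in malt extract broth (pH 4.8), with compounds in DMSO serially diluted in the medium. Inoculum was blastospores from about 30-h shaken cultures in yeast nitrogen base at 37 °C. Growth was read after 48 h at 30 °C. MIC was the lowest concentration without macroscopically visible growth.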

[4] = system: Microsporum canis; assay: Evaluated in vitro for the minimum inhibitory concentration against Microsporum canis.; type: functional
Summary of the method: as §1

[5] = system: Candida albicans; assay: Evaluated in vitro for the minimum inhibitory concentration against Candida albicans 124; type: functional
Summary of the method: as §2

[6] = system: Aspergillus fumigatus; assay: In vitro minimum inhibitory concentration which is the lowest concentration at which no signs of fungal growth were detected against Aspergillus fumigatus
[7] = system: Aspergillus fumigatus; assay: Evaluated in vitro for the minimum inhibitory concentration against Aspergillus fumigatus.
[8] = system: Sporothrix schenckii; assay: In vitro minimum inhibitory concentration which is the lowest concentration at which no signs of fungal growth were detected against Sporothrix schenckii
[9] = system: Microsporum canis; assay: In vitro minimum inhibitory concentration which is the lowest concentration at which no signs of fungal growth were detected against Microsporum canis.; type: functional
Summary of the method: as §1

[10] = system: Candida parapsilosis; assay: In vitro minimum inhibitory concentration which is the lowest concentration at which no signs of fungal growth were detected against Candida parapsilosis 39.; type: functional; conditions: Lodderomyces parapsilosis
Summary of the method: as §2

[11] = system: Trichophyton benhamiae; assay: In vitro minimum inhibitory concentration which is the lowest concentration at which no signs of fungal growth were detected against Trichophyton mentagrophytes.; type: functional, Arthroderma benhamiae
Summary of the method: as §1

[12] = system: Candida albicans; assay: In vitro minimum inhibitory concentration which is the lowest concentration at which no signs of fungal growth were detected against Candida albicans 124; type: functional
Summary of the method: as §2

[13] = system: Aspergillus fumigatus; assay: In vitro minimum inhibitory concentration which is the lowest concentration at which no signs of fungal growth were detected against Aspergillus fumigatus.
[14] = system: Scopulariopsis brevicaulis; assay: In vitro minimum inhibitory concentration at which no signs of fungal growth were detected against laboratory adapted strains of Scopulariopsis brevicaulis.; type: functional
Summary of the method: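 Inoculum of this mould harvested from 21-day-old Kimming agar cultures grown at 30 °C. Compounds dissolved in DMSO and serially diluted in broth in glass tubes. Incubated at 30 °C and read after 72 h. MIC is the lowest concentration with no macroscopically detectable growth.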

[15] = system: Arthrodermataceae; assay: In vitro minimum inhibitory concentration at which no signs of fungal growth were detected against clinical isolated strains of dermatophytes.; type: functional
Summary of the method: as §1

[16] = system: Candida albicans; assay: In vitro minimum inhibitory concentration at which no signs of fungal growth were detected against laboratory adapted strains of Candida albicans.; type: functional
Summary of the method: (§3)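 Yeast blastospores taken from shaken cultures about 30 h old, grown at 37 °C in yeast nitrogen base. Tube dilution used malt extract broth (pH 4.8); compounds were dissolved in DMSO and serially diluted in medium. Incubated at 30 °C and read after 48 h. MIC is the lowest concentration with no macroscopic growth.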

[17] = system: Arthrodermataceae; assay: In vitro minimum inhibitory concentration at which no signs of fungal growth were detected against laboratory adapted strains of dermatophytes.; type: functional
Summary of the method: (§4)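 Sabouraud's dextrose broth (pH 6.5) in glass tubes; compounds dissolved in DMSO and serially diluted with medium. Incubated at 30 °C and read after 7 days. MIC is the lowest concentration with no macroscopically visible fungal growth.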

[18] = system: Nakaseomyces glabratus; assay: In vitro minimum inhibitory concentration at which no signs of fungal growth were detected against laboratory adapted strains of Torulopsis glabrata.; type: functional
Summary of the method: as §3

[19] = system: Aspergillus niger; assay: In vitro minimum inhibitory concentration at which no signs of fungal growth were detected against laboratory adapted strains of Aspergillus niger.; type: functional
Summary of the method: (§5)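 Inoculum of filamentous fungi harvested from 21-day-old Kimming agar cultures grown at 30 °C. Broth dilution in glass tubes with Sabouraud's dextrose broth (pH 6.5); compounds dissolved in DMSO and serially diluted in medium. Incubation at 30 °C, read after 72 h. MIC taken as the lowest concentration with no macroscopically visible growth.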

[20] = system: Candida parapsilosis; assay: In vitro minimum inhibitory concentration at which no signs of fungal growth were detected against laboratory adapted strains of Candida parapsilosis.; type: functional; conditions: Lodderomyces parapsilosis
Summary of the method: as §3

[21] = system: Aspergillus fumigatus; assay: In vitro minimum inhibitory concentration at which no signs of fungal growth were detected against laboratory adapted strains of Aspergillus fumigatus.; type: functional
Summary of the method: as §5

[22] = system: Candida albicans; assay: In vitro minimum inhibitory concentration at which no signs of fungal growth were detected against clinical isolated strains of Candida albicans.; type: functional
Summary of the method: as §2

[23] = system: Sporothrix schenckii; assay: In vitro minimum inhibitory concentration at which no signs of fungal growth were detected against laboratory adapted strains of Sporotrix schenck ii.; type: functional
Summary of the method: as §4

[24] = system: Arthrodermataceae; assay: In vitro minimum inhibitory concentration at which no signs of fungal growth were detected against clinically isolated strains of dermatophytes.; type: functional
Summary of the method: as §1

[25] = system: Nakaseomyces glabratus; assay: In vitro minimum inhibitory concentration at which no signs of fungal growth were detected against laboratory adapted strains of Torulopsis glabrata; type: functional
Summary of the method: as §3

[26] = system: Candida albicans; assay: In vitro minimum inhibitory concentration at which no signs of fungal growth were detected against clinically isolated strains of Candida albicans.; type: functional
Summary of the method: as §2

[27] = system: Sporothrix schenckii; assay: In vitro minimum inhibitory concentration at which no signs of fungal growth were detected against laboratory adapted strains of Sporothrix schenck ii; type: functional
Summary of the method: as §4

| SMILES | MIC [1] [µg/mL] | MIC [2] [µg/mL] | MIC [3] [µg/mL] | MIC [4] [µg/mL] | MIC [5] [µg/mL] | MIC [7] [µg/mL] | other results |
| --- | --- | --- | --- | --- | --- | --- | --- |
| CN(C/C=C/C#CC(C)(C)C)Cc1c(Cl)sc2ccccc12 | > 200 | 0.1 (≈ 0.301 µM) | 6.25 (≈ 18.8 µM) | 0.1 (≈ 0.301 µM) | > 200 | > 200 |  |
| CN(C/C=C/C#CC(C)(C)C)Cc1cccc2c(C=O)csc12 |  |  |  |  |  |  | MIC [8]: 1.56 µg/mL (≈ 4.79 µM); MIC [9]: 0.02 µg/mL (≈ 0.0614 µM); MIC [10]: 0.4 µg/mL (≈ 1.23 µM); MIC [11]: 0.05 µg/mL (≈ 0.154 µM); MIC [12]: 6.25 µg/mL (≈ 19.2 µM); MIC [13]: 0.4 µg/mL (≈ 1.23 µM) |
| CN(C/C=C/C#CC(C)(C)C)Cc1ccc2sccc2c1 | > 200 | 0.4 (≈ 1.34 µM) | 100 (≈ 336 µM) | 1.56 (≈ 5.24 µM) | 200 (≈ 672 µM) | 1.56 (≈ 5.24 µM) |  |
| CN(C/C=C/C#CC(C)(C)C)Cc1csc2ccccc12.Cl | 3.13 | 0.01 | 3.13 | 0.02 | 100 | 0.8 |  |
| CN(C/C=C/C#CC(C)(C)C)Cc1cccc2c(Cl)csc12.Cl | 0.1 | 0.0015 | 0.1 | 0.003 | 0.8 | 0.2 | MIC [14]: 0.05 µg/mL; MIC [15]: 0.02 µg/mL; MIC [16]: 0.4 µg/mL; MIC [17]: 0.003 µg/mL; MIC [18]: > 100 µg/mL; MIC [19]: 0.02 µg/mL; MIC [20]: 0.02 µg/mL; MIC [21]: 0.05 µg/mL; MIC [22]: 3.13 µg/mL; MIC [23]: 0.1 µg/mL |
| CN(C/C=C/C#CC(C)(C)C)Cc1cc(Cl)cc2ccsc12.Cl | > 200 | 0.05 | 0.2 | 0.1 | > 200 | 3.13 |  |
| CSc1csc2c(CN(C)C/C=C/C#CC(C)(C)C)cccc12.Cl | > 200 | 0.02 | 0.8 | 0.1 | 6.25 | 6.25 |  |
| CN(C/C=C/C#CC(C)(C)C)Cc1cccc2c(C#N)csc12.Cl |  |  |  |  |  |  | MIC [8]: 0.4 µg/mL; MIC [9]: 0.01 µg/mL; MIC [10]: 0.2 µg/mL; MIC [11]: 0.02 µg/mL; MIC [12]: 3.13 µg/mL; MIC [13]: 3.13 µg/mL |
| CN(C/C=C/C#CC(C)(C)C)Cc1cccc2sc(Cl)cc12.Cl | 6.25 | 0.006 | 0.2 | 0.006 | 25 | 0.2 |  |
| CN(C/C=C/C#CC(C)(C)C)Cc1cccc2cc(F)sc12.Cl | 3.13 | 0.006 |  | 0.01 | 25 | 0.05 | MIC [10]: 6.25 µg/mL |
| CN(C/C=C/C#CC(C)(C)C)Cc1cccc2ccsc12.Cl | 0.1 | 0.006 | 0.8 | 0.01 | 25 | 0.2 |  |
| CN(C/C=C/C#CC(C)(C)C)Cc1cccc2c(Br)csc12.Cl |  |  |  |  |  |  | MIC [8]: 0.4 µg/mL; MIC [9]: 0.006 µg/mL; MIC [10]: 0.2 µg/mL; MIC [11]: 0.006 µg/mL; MIC [12]: 0.8 µg/mL; MIC [13]: 0.8 µg/mL |
| CN(C/C=C/C#CC(C)(C)C)Cc1cccc2c(F)csc12.Cl | 0.05 | 0.0008 | 0.1 | 0.0015 | 0.8 | 0.1 |  |
| CN(C/C=C/C#CC(C)(C)C)Cc1cccc2ccccc12 [TERBINAFINE] |  |  |  |  |  |  | MIC [24]: 0.01 µg/mL (≈ 0.0343 µM); MIC [14]: 0.8 µg/mL (≈ 2.75 µM); MIC [8]: 0.8 µg/mL (≈ 2.75 µM); MIC [16]: 50 µg/mL (≈ 172 µM); MIC [25]: > 100 µg/mL; MIC [9]: 0.006 µg/mL (≈ 0.0206 µM); MIC [17]: 0.006 µg/mL (≈ 0.0206 µM); MIC [19]: 0.02 µg/mL (≈ 0.0686 µM); MIC [10]: 0.8 µg/mL (≈ 2.75 µM); MIC [11]: 0.003 µg/mL (≈ 0.0103 µM); MIC [20]: 0.8 µg/mL (≈ 2.75 µM); MIC [12]: 25 µg/mL (≈ 85.8 µM); MIC [21]: 1.56 µg/mL (≈ 5.35 µM); MIC [26]: 100 µg/mL (≈ 343 µM); MIC [27]: 0.4 µg/mL (≈ 1.37 µM); MIC [13]: 0.4 µg/mL (≈ 1.37 µM) |

Second part, led by results:

| MIC [1] [µg/mL] | MIC [2] [µg/mL] | MIC [3] [µg/mL] | MIC [4] [µg/mL] | MIC [5] [µg/mL] | MIC [7] [µg/mL] | SMILES | other results |
| --- | --- | --- | --- | --- | --- | --- | --- |
| > 100 | > 100 | > 200 | > 100 | > 200 |  | CN(C/C=C/C#CC(C)(C)C)Cc1cc2ccccc2s1 |  |
| 3.13 (≈ 9.43 µM) | 0.006 (≈ 0.0181 µM) | 0.4 (≈ 1.21 µM) | 0.006 (≈ 0.0181 µM) | 12.5 (≈ 37.7 µM) |  | CN(C/C=C/C#CC(C)(C)C)Cc1csc2ccc(Cl)cc12 | MIC [6]: 0.4 µg/mL (≈ 1.21 µM) |
| 25 | 0.05 | 6.25 | 0.1 | 50 | 0.8 | CN(C/C=C/C#CC(C)(C)C)Cc1cccc2scc(Cl)c12.Cl |  |
| > 100 | 0.02 | 1.56 | 0.05 | 25 | 0.8 | CN(C/C=C/C#CC(C)(C)C)Cc1csc2c(Cl)cccc12.Cl |  |
| 0.8 | 0.006 | 1.56 | 0.01 | 50 | 0.4 | CN(C/C=C/C#CC(C)(C)C)Cc1cccc2sccc12.Cl |  |
| 50 | 0.05 | 1.56 | 0.1 | 3.13 | 12.5 | CN(C/C=C/C#CC(C)(C)C)Cc1cccc2c(C(F)(F)F)csc12.Cl |  |
| > 200 | 0.1 | 0.8 | 0.4 | 100 | > 200 | CN(C/C=C/C#CC(C)(C)C)Cc1ccc(Cl)c2ccsc12.Cl |  |
| > 100 | 0.01 | 0.8 | 0.01 | > 100 | > 100 | CN(C/C=C/C#CC(C)(C)C)Cc1cccc2cc(Cl)sc12.Cl |  |
| 0.1 | 0.006 | 0.4 | 0.006 | 3.13 | 0.4 | Cc1csc2c(CN(C)C/C=C/C#CC(C)(C)C)cccc12.Cl |  |
